Measured values from PMC3428850 (Molecular cancer therapeutics, 2012).

What was measured:
[1] = test system: PI-3K; assay: PI-3K-dependent AKT phosphorylation; format: cell-based, human; conditions: read-out: IC50 PI-3K-mediated AKT phosphorylation; MCF7 cells, IGF-1 stimulated
Procedure, shortened: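 MCF7 cells in RPMI 1640/10% FBS. Exposed to a concentration range of test compound for 1 h, then 50 ng/ml IGF-1 for 30 min. Western blot of AKT Ser473 relative to total AKT. Rise above unstimulated baseline in treated cells expressed as % of the rise in control cells. Mean of three independent experiments fitted to a sigmoidal dose-response curve for IC50.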

[2] = test system: M059J cells; assay: clonogenic survival assay, DNA-PKcs-deficient cells; format: cell-based, human; conditions: clonogenic survival
Procedure, shortened: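 Human glioblastoma M059J cells (DNA-PKcs-deficient) and M059-Fus-1 cells (chromosome 8 transfected; G-418 200 μg/ml) in DMEM/10% FBS. Etoposide or doxorubicin alone or with 1 μM test compound, or test compound alone, for 16 h. Reseeded drug-free. Crystal violet colony counts after 10-14 days. Fold enhancement as survival ratio. Means ± SD, n = 3.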

[3] = test system: T47D cells; assay: clonogenic survival assay; format: cell-based, human
Procedure, shortened: (§1)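 Cells in RPMI 1640/10% FBS were exposed in 6-well plates for 16 h to etoposide or doxorubicin with or without test compound (1 μM), or to test compound alone. Cells then harvested and reseeded in drug-free medium. Colonies stained with crystal violet after 10-14 days and counted automatically. Fold enhancement = survival with cytotoxic alone / survival with cytotoxic + 1 μM test compound. Means ± SD, n = 3.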

[4] = test system: MDA-MB-231 cells; assay: clonogenic survival assay; format: cell-based, human
Procedure, shortened: as §1

[5] = test system: LoVo cells; assay: clonogenic survival assay; format: cell-based, human
Procedure, shortened: as §1

[6] = test system: MCF7 cells; assay: clonogenic survival assay; format: cell-based, human
Procedure, shortened: as §1

[7] = test system: SW620 cells; assay: clonogenic survival assay; format: cell-based, human
[8] = test system: MCF7 xenografts; assay: anti-tumour efficacy study, MCF7 xenografts; format: in vivo; conditions: MCF7 tumour-bearing mice
[9] = test system: SW620 xenografts; assay: anti-tumour efficacy study, SW620 xenografts; format: in vivo, mice
Procedure, shortened: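 Female athymic CD1-nu/nu mice with s.c. SW620, n = 5/group, treated once tumours were palpable (~5 × 5 mm, day 8-10). Controls: saline i.p. daily. Test compound 10 mg/kg i.p. for 5 days. Etoposide phosphate 11.35 mg/kg i.p. (10 mg/kg etoposide) daily × 5. Combination: test compound i.p. once or twice daily × 5, first dose just before etoposide. Caliper volume a²×b/2; median RTV (day 0 = 1); time to RTV4.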

[10] = test system: V3 cells; assay: clonogenic survival assay, DNA-PKcs-deficient cells; format: cell-based, Chinese hamster; conditions: clonogenic survival
Procedure, shortened: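 Chinese hamster ovary V3 cells (DNA-PKcs-deficient) and V3-YAC cells (human DNA-PKcs on YAC; kept under G-418 500 μg/ml) in RPMI 1640/10% FBS. Etoposide alone or with 1 μM test compound, or test compound alone, for 16 h. Reseeded drug-free. Crystal violet colony counts after 10-14 days. Fold enhancement as survival ratio. Means ± SD of 3 independent experiments.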

[11] = 100 nM doxorubicin with or without 1 μM KU-0060648, 16 hr
[12] = 1 μM etoposide with or without 1 μM KU-0060648, 16 hr

O=c1cc(N2CCOCC2)oc2c(-c3cccc4c3sc3ccccc34)cccc12 [NU7441, reference compound]
IC50 [1]: 3.9 ± 3.5 µM

COc1cccc2c1C(=O)c1c(O)c3c(c(O)c1C2=O)C[C@@](O)(C(=O)CO)C[C@@H]3O[C@H]1C[C@H](N)[C@H](O)[C@H](C)O1 [doxorubicin, reference compound]
fold more sensitive, DNA-PKcs-deficient M059J versus M059-Fus-1 cells [2]: approximately 23 fold
survival (clonogenic) [3, 11]: 9.0±3.2
survival (clonogenic) ([4]; MDA-MB-231, 100 nM doxorubicin with or without 1 μM KU-0060648, 16 hr): 1.8±0.6
survival (clonogenic) [5, 11]: 1.4±0.9
survival (clonogenic) ([6]; MCF7, 100 nM doxorubicin with or without 1 μM KU-0060648, 16 hr): 42.3±13
survival (clonogenic) ([7]; SW620, 100 nM doxorubicin with or without 1 μM KU-0060648, 16 hr): 0.06±0.06

COc1cc([C@@H]2c3cc4c(cc3[C@@H](O[C@@H]3O[C@@H]5CO[C@@H](C)O[C@H]5[C@H](O)[C@H]3O)[C@H]3COC(=O)[C@H]23)OCO4)cc(OC)c1OP(=O)(O)O [etoposide phosphate, reference compound]
maximum body weight loss [8]: 3%
maximum body weight loss ([9]; SW620 tumour-bearing mice): no body weight loss
time to RTV4 (median) ([9]; SW620 xenografts, single agent or combination with once daily KU-0060648): 6.5 days

COc1cc([C@@H]2c3cc4c(cc3[C@@H](O[C@@H]3O[C@@H]5CO[C@@H](C)O[C@H]5[C@H](O)[C@H]3O)[C@H]3COC(=O)[C@H]23)OCO4)cc(OC)c1O [etoposide, reference compound]
fold more sensitive, DNA-PKcs-deficient M059J versus M059-Fus-1 cells [2]: approximately 2.5 fold
survival (clonogenic) [3, 12]: 24±4
survival (clonogenic) ([4]; MDA-MB-231, 1 μM etoposide with or without 1 μM KU-0060648, 16 hr): 16±10
survival (clonogenic) [5, 12]: 3.5±0.5
fold more sensitive, DNA-PKcs-deficient V3 versus V3-YAC cells [10]: approximately 3 fold
survival (clonogenic) ([6]; MCF7, 1 μM etoposide with or without 1 μM KU-0060648, 16 hr): 23±9
survival (clonogenic) ([7]; SW620, 1 μM etoposide with or without 1 μM KU-0060648, 16 hr): 4.7±2.0
